# ChEMBL document CHEMBL4706641, “Novel Carboline Fungal Histone Deacetylase (HDAC) Inhibitors for Combinational Treatment of Azole-Resistant Candidiasis” (J Med Chem, 2021)
# Calls of active or inactive are those of the source. The calls are words filed in the database; no cut-off is given here.
# Experiments:
# [1] = test system: Candida albicans; assay: Synergistic antifungal activity against Candida albicans 4108 assessed as fluconazole MIC incubated for 48 hrs in presence of fluconazole by microdilution assay (reference value: fluconazole alone MIC = >[…] ug/ml); format: functional
# [2] = test system: Candida albicans; assay: Synergistic antifungal activity against Candida albicans 9172 assessed as fluconazole MIC incubated for 48 hrs in presence of fluconazole by microdilution assay (reference value: fluconazole alone MIC = >[…] ug/ml); format: functional
# [3] = test system: Candida albicans; assay: Synergistic antifungal activity against azole-resistant Candida albicans assessed as potentiation of ITC antifungal activity by measuring ITC incubated for 48 hrs in presence of fluconazole by checkerboard microdilution assay; format: functional
# [4] = test system: Candida albicans; assay: Synergistic antifungal activity against Candida albicans 10061 assessed as fluconazole MIC incubated for 48 hrs in presence of fluconazole by microdilution assay (reference value: fluconazole alone MIC = >[…] ug/ml); format: functional
# [5] = target: T1, Protein deacetylase HDAC6 (Homo sapiens, UniProt Q9UBN7); assay: Inhibition of human HDAC6 pre-incubated for 5 mins before substrate addition and measured after 30 mins by fluorescence based assay
# T1 sequence (Q9UBN7 whole entry): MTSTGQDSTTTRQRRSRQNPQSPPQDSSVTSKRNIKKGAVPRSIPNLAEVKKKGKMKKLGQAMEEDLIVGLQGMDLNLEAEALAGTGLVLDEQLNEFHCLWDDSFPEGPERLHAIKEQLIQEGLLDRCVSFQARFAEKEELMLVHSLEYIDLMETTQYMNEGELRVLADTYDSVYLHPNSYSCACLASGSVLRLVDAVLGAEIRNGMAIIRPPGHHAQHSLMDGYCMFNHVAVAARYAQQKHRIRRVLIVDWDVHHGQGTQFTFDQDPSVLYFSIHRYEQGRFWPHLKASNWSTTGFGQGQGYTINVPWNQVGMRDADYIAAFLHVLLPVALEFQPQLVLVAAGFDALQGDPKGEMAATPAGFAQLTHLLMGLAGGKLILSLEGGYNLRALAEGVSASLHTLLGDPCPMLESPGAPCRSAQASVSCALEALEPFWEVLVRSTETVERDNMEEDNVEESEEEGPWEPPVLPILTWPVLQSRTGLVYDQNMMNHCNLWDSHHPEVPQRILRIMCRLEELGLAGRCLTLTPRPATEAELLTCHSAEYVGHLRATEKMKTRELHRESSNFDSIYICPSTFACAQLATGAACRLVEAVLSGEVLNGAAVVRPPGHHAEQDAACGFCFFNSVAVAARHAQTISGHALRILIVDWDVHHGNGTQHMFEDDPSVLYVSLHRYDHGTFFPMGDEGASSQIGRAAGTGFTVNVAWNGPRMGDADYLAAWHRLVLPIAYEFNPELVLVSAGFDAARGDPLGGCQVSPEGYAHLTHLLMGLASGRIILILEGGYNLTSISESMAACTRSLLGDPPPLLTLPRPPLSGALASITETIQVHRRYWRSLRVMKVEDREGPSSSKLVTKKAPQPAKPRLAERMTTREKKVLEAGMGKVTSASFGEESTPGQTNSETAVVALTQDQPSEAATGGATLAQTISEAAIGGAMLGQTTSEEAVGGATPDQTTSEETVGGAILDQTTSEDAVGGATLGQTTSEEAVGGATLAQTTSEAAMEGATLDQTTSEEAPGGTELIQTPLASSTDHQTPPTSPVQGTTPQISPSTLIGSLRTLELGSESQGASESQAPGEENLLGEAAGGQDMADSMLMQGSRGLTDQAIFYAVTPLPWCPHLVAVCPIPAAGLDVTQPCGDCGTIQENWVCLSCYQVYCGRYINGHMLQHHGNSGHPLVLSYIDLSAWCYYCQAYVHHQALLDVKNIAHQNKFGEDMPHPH
# [6] = test system: Candida albicans; assay: Inhibition of biofilm formation in Candida albicans 0304103 at 0.12 to 64 ug/ml incubated for 24 hrs by XTT reduction assay; format: functional, organism-based; settings: dose 0.12-64 µg/ml
# Method in brief: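 C. albicans 0304103 at 1.0 × 10⁶ CFU/mL in RPMI 1640 allowed to adhere 90 min at 37 °C, washed with PBS, then fresh medium with fluconazole 2–32 μg/mL and/or compound 0.12–64 μg/mL added; 24 h at 37 °C. Biofilm metabolic activity by XTT reduction, OD490. Three independent experiments.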
# [7] = test system: Candida albicans; assay: Antifungal activity against Candida albicans 9172 incubated for 48 hrs by microdilution assay; format: functional
# Method in brief: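 Checkerboard broth microdilution per CLSI M27-A3 (modified), clinical Candida isolates. Exponential cells in RPMI 1640 (MOPS-buffered) at 10³ cells/mL; fluconazole 0.25–64 μg/mL crossed with test compound 2–64 μg/mL (final). 48 h at 35 °C; OD630 read with background subtracted. MIC80 = 80% growth inhibition; FICI ≤0.5 synergy, >4 antagonism.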
# [8] = test system: Candida albicans; assay: Synergistic antifungal activity against Candida albicans 0304103 at 8 ug/ml incubated for 48 hrs in presence of 32 ug/ml fluconazole by microdilution assay; format: functional, organism-based; settings: dose 8.0 µg/ml
# [9] = test system: Candida albicans; assay: Inhibition of pre-formed biofilms in Candida albicans 0304103 at 64 ug/ml incubated for 24 hrs in presence of fluconazole by XTT reduction assay; format: functional; settings: dose 64.0 µg/ml
# Method in brief: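 Mature biofilms grown 24 h at 37 °C from C. albicans 0304103 (1.0 × 10⁶ CFU/mL in RPMI 1640), then treated with drugs alone or combined as in the formation assay; viability by XTT reduction at OD490. Three independent experiments; t-test versus control.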
# [10] = test system: Candida albicans; assay: Antifungal activity against Candida albicans 0304103 infected in ICR mouse model of candidiasis assessed as reduction in morphological changes of budded-to-hyphal transition at 10 mg/kg, ip dosed 24 hrs post infection and co-treated with 1 mg/kg, ip fluconazole and measured after 5 days by H and E staining based microscopical analysis; format: functional, organism-based; settings: time 5.0 day
# Method in brief: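 Two ICR mice per group, infected and treated as in the kidney burden model (IV 5 × 10⁵ C. albicans 0304103; IP compound 10 mg/kg, fluconazole 1 mg/kg, or combination, 5 days). Kidneys fixed in 4% paraformaldehyde, paraffin-embedded, 4 μm sections, H&E stained, examined at 40× and 200×.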
# [11] = test system: Candida albicans; assay: Inhibition of HDAC in Candida albicans supernatants using Boc-Lys(Ac)-AMC substrate incubated for 18 hrs by fluorescence based assay
# Method in brief: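 Fungal whole-cell HDAC assay: C. albicans converted to protoplasts by snailase/mercaptoethanol (37 °C, 3 h), resuspended in PBS; compound 1–100 μM final, 35 °C 12 h, then Boc-Lys(Ac)-AMC 33 μM, 37 °C 6 h. Stopped with trypsin/Nonidet P-40 buffer, 37 °C 2 h; fluorescence Ex 360/Em 460 nm. Inhibition vs control after blank subtraction; three independent experiments.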
# [12] = test system: Candida albicans; assay: Up-regulation of CDR2 mRNA expression in Candida albicans 0304103 at 32 ug/ml incubated for 24 hrs by RT-PCR analysis; format: functional; settings: dose 32.0 µg/ml
# Method in brief: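 C. albicans 0304103 (initial 1 × 10⁶ cells/mL) treated with DMSO, fluconazole 32 μg/mL, compound 32 μg/mL, or both in YEPD medium, 35 °C for 24 h. Total RNA extracted, reverse transcribed, real-time PCR for 40 cycles; fold change by 2^−ΔΔCt with ACT1 as internal control.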
compound,measurement,setting,value
O=C(Cc1ccc(OCCCn2c3c(c4cccc(Cl)c42)CCNC3)cc1)NO,MIC80,[1],0.25 µg/mL
same,MIC80,[2],0.5 µg/mL
same,fractional inhibitory concentration index (FICI),[3],0.035
same,MIC80,[4],2 µg/mL
same,IC50,[5],459 nM
same,inhibition,[6],inactive
same,MIC80,[7],> 64 µg/mL
same,Activity,[8],inactive
same,inhibition,[9],Active
same,Activity,[10],Active
same,inhibition,[11],Active
same,Activity,[12],Active
